Most compounds without a hit are left out; they make up all but 1.6% or so of the library.
Arrestin-AP2 inh = inhibitors of beta-arrestin/AP2 binding, primary screen, biochemical, GPCR trafficking, flow cytometry; beta-arrestin 1 C-terminal peptide binding to AP2 beta2-adaptin appendage (human); FITC-arrestin peptide / GST-AP2 beads; AP2 beta2 appendage carries R879A mutation; inhibition, % at 10 µM; actives 0.31% (n = 340,000); AID 504490, 2011;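 active = inhibition above a set limit, near 3 SD of compounds lacking own fluorescence, cut at about 54% in these data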;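 note: plate controls were DMSO wells for no effect and 5 µM unlabelled arrestin peptide for full effect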
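Measured by: flow cytometry, FL1 (488/535 nm); Material: AP2 appendage R879A on GSH beads; Evaluation: percent response; Timing: pre-incubation 12 min, peptide binding 1 h, room temperature; Also added: 50 nM FITC-arrestin peptide; Medium: PBS with 0.05% Tween 20 and 0.1% BSA.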
HDAC3 inh = HDAC3 deacetylase inhibitors, primary screen, biochemical, fluorescence, cell-free homogeneous. actives 0.15% (n = 320,000). inhibition, % at 8.3 µM. AID 2718, 2010. recombinant HDAC3, fluorogenic peptide/trypsin coupled; in the data active = inhibition above about 26%, passing the limit was not always enough; inconclusive = no clear call, values can overlap the other calls
Target sequence (O15379 whole entry, looked up): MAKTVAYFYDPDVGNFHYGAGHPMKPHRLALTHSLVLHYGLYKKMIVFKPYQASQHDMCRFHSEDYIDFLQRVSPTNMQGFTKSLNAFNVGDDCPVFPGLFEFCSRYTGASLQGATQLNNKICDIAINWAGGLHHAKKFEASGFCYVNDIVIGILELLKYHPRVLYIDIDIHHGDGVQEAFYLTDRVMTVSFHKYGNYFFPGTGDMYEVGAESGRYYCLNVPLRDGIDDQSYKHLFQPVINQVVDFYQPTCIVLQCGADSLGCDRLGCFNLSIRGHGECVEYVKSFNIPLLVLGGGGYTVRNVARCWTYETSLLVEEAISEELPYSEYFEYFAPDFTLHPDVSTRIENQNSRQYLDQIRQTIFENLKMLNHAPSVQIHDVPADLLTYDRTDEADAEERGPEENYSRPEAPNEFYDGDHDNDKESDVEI
DSG3 Ab inh = inhibitors of pemphigus antibody binding to DSG3, primary screen, biochemical, bead-based, flow cytometry, scFv-GFP; Desmoglein-3 (Homo sapiens), P32926; DSG3-coupled beads, scFv-anti-DSG3-GFP binding; hits give low values; binding (percent of control), % at 10 µM; actives 0.48% (n = 310,000); AID 588358, 2011;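 active = binding more than 3 SD below its plate's average and above zero; inconclusive = below that plate limit but binding exactly zero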;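 note: hits lower antibody fragment binding to DSG3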
LANA-H2B inh = blockers of LANA interaction with H2A/H2B – biochemical, FP readout, HTS, primary screen; inhibition, % (concentration not given with the values); actives 0.6% (n = 320,000); cell-free LANA-H2A/H2B peptide, fluorescence polarization; Protein LANA1 (Human herpesvirus 8 type P (isolate GK18)), Q9QR71; in the data active = inhibition mostly above about 10%, no sharp cut-off; inactive = mostly below about 6.7%
JMJD2C inh = inhibitors of GASC-1 histone demethylase, primary screen, biochemical, fluorescence, DELFIA europium; GST-JMJD2C(1-420) H3K9me3 demethylation; inhibition, % at 2.35 µM; actives 0.069% (n = 330,000);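 active = more than half of a compound's replicate wells show inhibition beyond 50%, single wells judged on their own value; inconclusive = some, but no more than half, of replicates pass 50% inhibition; inactive = no replicate passes 50% inhibition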;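 note: signal counts dimethyl H3K9 product captured on neutravidin plate; 0% = median of DMSO wells and 100% = 0.3 times that DMSO median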
T cell HTS = modulators of CD8 T cell-vesicle binding, primary screen, mouse 2C CD8+ T cells, flow cytometry; AID 2052, 2009; actives 0.068% (n = 330,000); 2C CD8+ T cell-vesicle binding; hits give low values; response (vesicle binding), % at 7 µM;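 active = response, share of CD8 T cells binding vesicles, and their 90th percentile fluorescence all below set limits, cut at about 80% in these data, passing the limit was not always enough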;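 note: values below 100% mean blocked vesicle binding to the CD8+ T cells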
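Material: 2C TCR transgenic mouse naive CD8+ T cells, MACS-purified. Also added: QL9-charged Drosophila Ld/ICAM-1/B7-1 vesicles. Timing: binding 1.5 h at 37 °C. Measured by: high-throughput flow cytometry with anti-B7-1 and anti-CD8 staining. Read-out: percent CD8+ FL2 mean versus row control. Controls: Unloaded micro-vesicles (low), QL9 vesicles with 0.7% DMSO (high).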
Starred values were filed as active, the others as inactive; i = inactive; ? = inconclusive; . = not tested or not shown; + = active, no number; ! = not confirmed by another sample.

SMILES	Arrestin-AP2 inh	HDAC3 inh	DSG3 Ab inh	LANA-H2B inh	JMJD2C inh	T cell HTS
O=C(c1cnn(-c2nc3ccccc3s2)c1)c1ccccc1O	-4	-3	8.3*	1	-4	221
COc1ccccc1N1CCN(C(=O)c2cc3c(=O)n4cccc(C)c4nc3s2)CC1	31	-8	100	26*	-6	224
S=P(N1CC1)(N1CC1)N1CC1	1	7	97	6	.	132
Cc1ccc2c(c1C)NC(C(=O)O)C1CC=CC21 (stereo not drawn)	26	?	35*	27*	-19	274
CC(OC(=O)C1=COCCO1)C(=O)NC1CCCC(C)C1C (stereo not drawn)	.	.	99	.	.	.
Cc1nc2cc(N3CCOCC3)c(NC(=O)C3CC3)cc2c(=O)n1Cc1ccccc1	2	-1	104	56*	-8	619
Cc1ccccc1OCC(=O)N/N=C/c1ccccn1	5	-6	109	27*	-6	320
O=C(O)CN1C(=O)/C(=C/C=C/c2ccccc2)SC1=S	1	5	106	-5	5	397
CN/C(=C/[N+](=O)[O-])NCCSCc1ccc(CN(C)C)o1	5	2	110	16*!	-2	762
O=C(c1cccs1)n1nc(-c2ccco2)nc1SCc1ccccc1	.	65*	.	1	5	524
CSc1ccccc1OCc1cc(C(=O)N2CCC(Oc3cccnc3)CC2)no1	4	-2	.	1	-11	225
CCc1ccc(CNC(=O)CN2C(=O)COc3ccccc32)cc1	8	-3	101	12*	2	159
O=C(c1cn(-c2ccccc2)nc1-c1cccnc1)N1CCN(S(=O)(=O)c2cccc(F)c2)CC1	31	-3	95	.	-1	308
CN(C)S(=O)(=O)c1cccc(NC(=S)N(CCC#N)Cc2cccnc2)c1	-20	-6	104	0	1	378
N#CCCN(CCC#N)C(=O)C1c2ccccc2Oc2ccccc21	8	0	91	114*	-17	399
COCCCN1C(=O)C(CC(=O)NCc2ccco2)CC(C(=O)N(C)C)=C1C (stereo not drawn)	.	.	102	.	.	.
O=c1c2cc(F)ccc2sn1-c1ccccc1	30	-6	43*	-4	7	205
Cc1nc2ccccc2c2c1C(=O)N(c1ccc(C(=O)O)cc1)C2=O	-11	-1	101	-3	-7	262
CC1CCCC(NC(=O)COC(=O)COc2cccc(F)c2)C1C (stereo not drawn)	6	1	92	2	5	299
Cn1c(CC(=O)NNC(=O)c2cccnc2)nc2ccccc21	5	5	98	19*	1	623
COc1ccc(NC(=O)C2(S(=O)(=O)c3ccc(C)cc3)CC2)cc1OC	31	-2	104	26*	1	264
CCOc1ccc(CCNC(=O)c2oc3c(c2C)-c2[nH]ncc2CC3)cc1OCC	2	-4	105	5	-2	391
O=C(CCS(=O)(=O)c1ccc(Br)cc1)NC1CCCCCC1	-1	4	102	2	1	542
Cc1cc(Br)c(NC(=O)c2c(-c3c(Cl)cccc3Cl)noc2C)c(Br)c1	27	2	87	-5	-18	26*
Cc1nnc(N/N=C\c2ccc(-c3ccccc3[N+](=O)[O-])o2)n1N	8	6	98	1	55*	354
SMILES	Arrestin-AP2 inh	HDAC3 inh	DSG3 Ab inh	LANA-H2B inh	JMJD2C inh	T cell HTS
CCOc1ccc(C(=O)COC(=O)c2cc(=O)[nH]c3ccccc23)cc1	27	-7	96	-12	-10	200
Cc1ccccc1NS(=O)(=O)c1ccc(C(=O)NCC(c2ccco2)N(C)C)cc1 (stereo not drawn)	-1	-14	107	20*	42	203
O=C(CSc1nnc(C2CC2)n1-c1ccccc1)N1CCNC1=O	-28	3	103	47*	.	329
O=C1Nc2ccccc2/C1=N\N=C\C1=C(N2CCOCC2)C(=C\c2ccccc2)/CC1	-1	-2	80*	-1	-4	465
CCN(C(=O)C(C)N1C(=O)/C(=C/c2ccco2)SC1=S)C1CCS(=O)(=O)C1 (stereo not drawn)	19	4	105	1	-31	309
CCOc1ccc(-c2c(C(=O)N/N=C/c3ccc(OC)cc3)nnn2-c2nonc2N)cc1	29	-4	77	-4	-135	7.5*
CC(C)(C)C1(C)OC(=O)C(=Cc2ccc(OCC(=O)Nc3ccccc3)cc2)C(=O)O1 (stereo not drawn)	5	-2	104	25*	2	138
O=c1c2ccccc2nc(/C=C/c2cccc([N+](=O)[O-])c2)n1CCO	-1	3	96	19*	-4	178
COc1ccc(-c2nn(-c3ccccc3)cc2/C=N/NC(N)=S)cc1OC	-11	15	116	2	13	503
CC(=O)Nc1ccc(NC(=O)CCCN2C(=O)c3ccccc3C2=O)cc1	44	1	109	5	-10	785
O=C(c1ccccc1)N1CCN(Cc2ccccc2)CC1	-5	2	106	1	0	536
O=c1c2ccccc2sn1-c1ccc(S(=O)(=O)N2CCCC2)cc1	17	-1	62*	-6	-2	372
O=C(Cc1cccc(NC(=O)C2CCN(C(=O)C3CCCCC3)CC2)c1)Nc1cccc(C(=O)N2CCCC2)c1	18	7	102	4	.	652
COc1ccc(-c2csc(Nc3ccc(S(N)(=O)=O)cc3)n2)cc1	2	8	88*	-2	1	558
C=CCNC(=S)N1CCN(Cc2ccccc2)CC1	20	-1	102	18*	-14	571
O=C(Nc1cccc(NC(=O)c2ccc([N+](=O)[O-])o2)c1)c1ccco1	7	5	53*	8	-6	381
